Experimental data published in paper PMC2193166 (The Journal of Experimental Medicine, 2000).
Blank lines part the entries; values can stand above or below the compound they belong to. No end group written: not given here. *: point of attachment. 125I = [125I]*

Columns and labels:
B/A254 = B/A254 (Homo sapiens, UniProt P25090+Q15722); assay: ^3H-LTB4 binding, B/A254-transfected HEK293 cells
PMNs = assay: Direct binding of ^125I-labeled MHC binding peptide with PMNs; set-up: species or system human; conditions: n = 3, data not shown
human PMNs = assay: Human PMN chemotaxis, 48-well microchamber; format: cell-based
Procedure, shortened: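 Freshly isolated human PMNs were preincubated with vehicle or test compound (10 nM) for 30 min at 37°C and loaded at 5 × 10^4/well into the upper wells of a 48-well chamber fitted with an uncoated 5-μm polycarbonate membrane. The lower wells held peptide (1 nM), test compound, or vehicle (RPMI, 0.1% ethanol). After 60 min at 37°C, migrated cells were Diff-Quik stained and counted by light microscopy. Migration index was chemoattractant over vehicle; three donors.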

ALXR = molecular target: T1, ALXR (Homo sapiens, UniProt P25090); conditions: cited from earlier work
T1 sequence (P25090 1-351): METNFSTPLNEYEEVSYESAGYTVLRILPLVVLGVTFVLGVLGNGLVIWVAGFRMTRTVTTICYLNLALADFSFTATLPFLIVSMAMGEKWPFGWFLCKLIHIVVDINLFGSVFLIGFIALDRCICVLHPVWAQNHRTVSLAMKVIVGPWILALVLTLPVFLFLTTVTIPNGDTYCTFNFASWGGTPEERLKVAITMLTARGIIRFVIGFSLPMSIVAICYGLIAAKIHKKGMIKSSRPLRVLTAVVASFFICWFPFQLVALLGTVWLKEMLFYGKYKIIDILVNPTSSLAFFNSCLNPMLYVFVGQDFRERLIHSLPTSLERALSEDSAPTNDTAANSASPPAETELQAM

- specific ^3H-LTB4 binding (in words) (B/A254): failed to specifically bind
Compound: CCCCC/C=C\C[C@@H](O)/C=C/C=C\C=C\[C@@H](O)CCCC(=O)O [^3H-LTB4, [5,6,8,9,11,12, 14,15-^3H]-LTB4]

- specific binding to PMNs (PMNs): nor did it show specific binding
Compound: ^125I-labeled peptide: MHC binding peptide iodinated at the Tyr residue (MY(125I)FINILTL)
- PMN chemotaxis (in words) (human PMNs): did not promote PMN chemotaxis

Compound: serum amyloid protein A [SAA]
- concentration required to evoke responses (ALXR): micromolar
